Data published in ChEMBL document CHEMBL4308847, “Discovery, Structure-Activity Relationship, and Biological Characterization of a Novel Series of 6-((1 H-Pyrazolo[4,3- b]pyridin-3-yl)amino)-benzo[ d]isothiazole-3-carboxamides as Positive Allosteric Modulators of the Metabotropic Glutamate Receptor 4 (mGlu4)” (J Med Chem, 2018).
Active and inactive are the calls of the source. No cut-off for these calls is given here.

Experiments:
[1] = MRT in rat administered as iv cassette dose; assay type: ADME, organism-based; conditions: in vivo
Procedure, shortened: (§1)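 IV cassette in male Sprague-Dawley rats (~300 g, n = 1 per experiment), cannulated in carotid artery and jugular vein and acclimated about one week. Plasma clearance, Vss, t1/2 and MRT were derived.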

[2] = target: Metabotropic glutamate receptor 3 (Rattus norvegicus) (UniProt P31422); experiment: Allosteric modulation of rat mGlu3 receptor expressed in HEK cells co-expressing GIRK1/2 assessed as change in glutamate-induced thallium flux preincubated for 2.5 mins followed by glutamate addition by FluoZin-2-AM dye based fluorescence assay; assay type: cell-based
Procedure, shortened: (§2)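 HEK cells expressing GIRK1/2 plus rat mGlu2, mGlu3, mGlu7 or mGlu8, plated at 15,000 cells/well. Thallium flux was read with a double addition: 10 μM compound, then 2.5 min later a full agonist concentration-response. The agonist was glutamate, or L-AP4 for mGlu7. A left shift of more than 2-fold counted as potentiation. A right shift of more than 2-fold, or a ≥75% drop in maximum response, counted as antagonism.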

[3] = target: Metabotropic glutamate receptor 5 (Rattus norvegicus) (UniProt P31424); experiment: Allosteric modulation of rat mGlu5 receptor assessed as change in glutamate-induced calcium mobilization at 10 uM preincubated for 2.5 mins followed by glutamate addition by Fluo-4-AM dye based fluorescence assay; assay type: functional
Chain of Metabotropic glutamate receptor 5 (Rattus norvegicus) (P31424 21-1203 limits assumed): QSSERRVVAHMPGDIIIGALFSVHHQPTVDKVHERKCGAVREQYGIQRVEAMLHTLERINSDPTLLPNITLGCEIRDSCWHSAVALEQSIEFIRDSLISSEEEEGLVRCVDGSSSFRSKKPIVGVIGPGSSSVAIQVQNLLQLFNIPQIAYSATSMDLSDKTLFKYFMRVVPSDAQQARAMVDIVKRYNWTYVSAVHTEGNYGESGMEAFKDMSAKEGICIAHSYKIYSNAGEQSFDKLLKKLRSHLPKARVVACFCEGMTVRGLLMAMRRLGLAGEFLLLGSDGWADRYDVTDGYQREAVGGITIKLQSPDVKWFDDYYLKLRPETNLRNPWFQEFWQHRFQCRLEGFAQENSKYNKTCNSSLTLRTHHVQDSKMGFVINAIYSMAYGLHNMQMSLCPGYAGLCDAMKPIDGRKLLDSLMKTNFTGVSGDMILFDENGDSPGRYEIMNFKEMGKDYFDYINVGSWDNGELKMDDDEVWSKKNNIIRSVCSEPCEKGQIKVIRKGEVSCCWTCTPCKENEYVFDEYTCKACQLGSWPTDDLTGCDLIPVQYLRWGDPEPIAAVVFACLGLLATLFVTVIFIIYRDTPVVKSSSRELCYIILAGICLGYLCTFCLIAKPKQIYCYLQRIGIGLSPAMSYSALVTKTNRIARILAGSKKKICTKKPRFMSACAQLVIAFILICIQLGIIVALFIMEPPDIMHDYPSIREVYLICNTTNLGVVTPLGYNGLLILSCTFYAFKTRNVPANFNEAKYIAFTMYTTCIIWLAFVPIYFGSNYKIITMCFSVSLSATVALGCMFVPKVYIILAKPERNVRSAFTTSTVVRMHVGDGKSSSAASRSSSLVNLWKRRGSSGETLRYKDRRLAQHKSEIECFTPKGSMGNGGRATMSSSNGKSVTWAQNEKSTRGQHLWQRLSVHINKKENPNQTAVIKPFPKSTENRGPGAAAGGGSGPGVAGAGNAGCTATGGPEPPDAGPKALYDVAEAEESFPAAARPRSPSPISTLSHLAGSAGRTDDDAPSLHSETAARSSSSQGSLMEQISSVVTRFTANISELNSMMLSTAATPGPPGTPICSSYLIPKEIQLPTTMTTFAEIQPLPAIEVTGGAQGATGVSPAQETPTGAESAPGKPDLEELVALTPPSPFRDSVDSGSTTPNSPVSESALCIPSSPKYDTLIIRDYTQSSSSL
Procedure, shortened: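 Human mGlu1 and rat mGlu5 tested by calcium mobilization with a double addition. 10 μM compound was added, then 2.5 min later a full glutamate concentration range. A left shift of more than 2-fold was scored as potentiation. A right shift of more than 2-fold, or a depression of the maximum response by at least 75%, was scored as antagonism.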

[4] = test system: Rattus norvegicus; experiment: Reversal of haloperidol-induced catalepsy in Sprague-Dawley rat assessed as decrease in latency to remove forepaws from bar at 10 mg/kg, po administered 30 mins prior to test; assay type: functional, organism-based
Procedure, shortened: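 Male Sprague-Dawley rats were randomized and given haloperidol 0.75 mg/kg i.p., then 60 min in home cage. Vehicle or compound (10 mg/kg) was given orally 30 min before catalepsy testing, N = 11–12 rats/group. Data analyzed by one-way ANOVA with Dunnett's test versus vehicle + haloperidol.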

[5] = test system: P-gp; experiment: Efflux ratio of permeability in MDCK cells harboring P-gp; assay type: ADME, cell-based, Canis lupus familiaris; conditions: dog, MDCK-MDR1
[6] = Drug uptake in rat brain administered as iv cassette dose; assay type: ADME, organism-based; conditions: in vivo
Procedure, shortened: (§3)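 Cassette dosing in male Sprague-Dawley rats (~300 g, n = 1 per experiment), with carotid artery and jugular vein catheters. Animals acclimated about one week with food and water ad libitum. Plasma (ng/mL) and brain (ng/g) levels were measured and Kp calculated.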

[7] = target: Metabotropic glutamate receptor 4 (Homo sapiens, UniProt Q14833); experiment: Positive allosteric modulation of human mGlu4 receptor expressed in CHO cells co-expressing Gqi5 assessed as increase in glutamate-induced calcium mobilization preincubated for 142 secs followed by EC20 glutamate addition and measured after 147 secs by Fluo-4-AM dye based fluorescence assay relative to control; assay type: functional, cell-based
Chain of Metabotropic glutamate receptor 4 (Homo sapiens, UniProt Q14833) (Q14833 whole entry): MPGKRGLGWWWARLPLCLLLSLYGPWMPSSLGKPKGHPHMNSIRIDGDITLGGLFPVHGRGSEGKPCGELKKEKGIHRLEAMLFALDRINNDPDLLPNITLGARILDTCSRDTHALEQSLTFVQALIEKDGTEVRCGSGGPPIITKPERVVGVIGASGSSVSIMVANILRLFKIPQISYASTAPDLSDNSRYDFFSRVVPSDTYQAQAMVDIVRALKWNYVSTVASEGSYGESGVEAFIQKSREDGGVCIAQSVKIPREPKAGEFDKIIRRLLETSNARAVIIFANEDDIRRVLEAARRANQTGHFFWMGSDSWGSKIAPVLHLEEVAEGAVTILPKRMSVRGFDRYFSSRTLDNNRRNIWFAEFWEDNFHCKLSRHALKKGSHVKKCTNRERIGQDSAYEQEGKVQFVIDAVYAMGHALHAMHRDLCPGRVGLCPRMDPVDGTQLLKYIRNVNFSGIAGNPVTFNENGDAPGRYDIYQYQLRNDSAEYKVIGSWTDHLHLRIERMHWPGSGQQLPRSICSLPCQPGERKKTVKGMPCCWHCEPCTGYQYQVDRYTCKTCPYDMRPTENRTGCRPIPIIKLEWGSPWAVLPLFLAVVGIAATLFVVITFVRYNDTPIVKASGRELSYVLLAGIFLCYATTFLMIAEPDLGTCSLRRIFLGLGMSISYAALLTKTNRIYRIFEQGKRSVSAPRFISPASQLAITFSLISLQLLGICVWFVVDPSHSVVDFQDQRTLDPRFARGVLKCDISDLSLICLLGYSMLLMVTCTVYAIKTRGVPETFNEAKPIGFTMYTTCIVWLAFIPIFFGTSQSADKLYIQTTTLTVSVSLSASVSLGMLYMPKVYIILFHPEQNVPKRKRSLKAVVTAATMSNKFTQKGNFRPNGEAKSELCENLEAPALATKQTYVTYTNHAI
Procedure, shortened: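 CHO cells expressing human mGlu4 and Gqi5, plated at 30,000 cells/well and grown overnight at 37 °C, 5% CO2. Cells were loaded with 1 μM Fluo-4 AM for 45 min at 37 °C in HBSS/20 mM HEPES/2.5 mM probenecid. Compounds were run as 10-point, 1:3 dilution series. After 142 s, EC20 glutamate was added; 147 s later, EC80 glutamate. Fluorescence was normalized to the maximal glutamate response. EC50 and %Glu Max were fitted by four-parameter logistic, with maximum normalized to PHCCC.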

[8] = Clearance in rat administered as iv cassette dose; assay type: ADME, organism-based; conditions: in vivo; procedure, shortened: as §1
[9] = Volume of distribution at steady state in rat administered as iv cassette dose; assay type: ADME, organism-based; conditions: in vivo, read-out: Vdss; procedure, shortened: as §1
[10] = Intrinsic clearance in rat liver microsomes at 1 uM preincubated for 5 mins followed by NADPH addition measured up to 45 mins by LC-MS/MS analysis; assay type: ADME, Microsome; conditions: read-out: CLH
Procedure, shortened: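 Intrinsic and predicted hepatic clearance derived from liver microsome incubations.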

[11] = target: Metabotropic glutamate receptor 8 (Rattus norvegicus) (UniProt P70579); experiment: Allosteric modulation of rat mGlu8 receptor expressed in HEK cells co-expressing GIRK1/2 assessed as change in glutamate-induced thallium flux preincubated for 2.5 mins followed by glutamate addition by FluoZin-2-AM dye based fluorescence assay; assay type: cell-based; procedure, shortened: as §2
[12] = target: Cytochrome P450 3A4 (Homo sapiens, UniProt P08684); experiment: Inhibition of CYP3A4 in human liver microsomes using midazolam as substrate preincubated for 15 mins followed by substrate addition and measured after 8 mins by LC-MS/MS analysis; assay type: ADME
Chain of Cytochrome P450 3A4 (P08684 whole entry): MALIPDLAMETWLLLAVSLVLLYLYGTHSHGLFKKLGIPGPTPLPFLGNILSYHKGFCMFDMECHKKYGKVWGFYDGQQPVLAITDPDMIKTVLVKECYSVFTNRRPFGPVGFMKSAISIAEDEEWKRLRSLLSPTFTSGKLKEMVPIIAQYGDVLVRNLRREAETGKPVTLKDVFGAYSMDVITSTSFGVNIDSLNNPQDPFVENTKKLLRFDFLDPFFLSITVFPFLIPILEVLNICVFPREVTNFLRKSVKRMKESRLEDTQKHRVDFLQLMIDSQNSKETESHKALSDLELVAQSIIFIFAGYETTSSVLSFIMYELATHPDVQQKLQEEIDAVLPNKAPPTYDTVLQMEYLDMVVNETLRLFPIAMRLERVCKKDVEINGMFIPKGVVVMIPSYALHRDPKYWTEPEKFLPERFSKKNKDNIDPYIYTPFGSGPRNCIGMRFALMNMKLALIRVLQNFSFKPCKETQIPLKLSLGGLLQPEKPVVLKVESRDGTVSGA

[13] = target: Metabotropic glutamate receptor 2 (Rattus norvegicus) (UniProt P31421); experiment: Allosteric modulation of rat mGlu2 receptor expressed in HEK cells co-expressing GIRK1/2 assessed as change in glutamate-induced thallium flux preincubated for 2.5 mins followed by glutamate addition by FluoZin-2-AM dye based fluorescence assay; assay type: cell-based; procedure, shortened: as §2
[14] = Plasma concentration in rat administered as iv cassette dose; assay type: ADME, organism-based; conditions: in vivo; procedure, shortened: as §3
[15] = target: Metabotropic glutamate receptor 4 (Rattus norvegicus) (UniProt P31423); experiment: Positive allosteric modulation of rat mGlu4 receptor expressed in HEK cells co-expressing GIRK1/2 assessed as increase in glutamate-induced thallium flux preincubated for 140 secs followed by glutamate addition and measured after 2.5 mins by FluoZin-2-AM dye based fluorescence assay relative to control; assay type: cell-based
Chain of Metabotropic glutamate receptor 4 (Rattus norvegicus) (P31423 whole entry): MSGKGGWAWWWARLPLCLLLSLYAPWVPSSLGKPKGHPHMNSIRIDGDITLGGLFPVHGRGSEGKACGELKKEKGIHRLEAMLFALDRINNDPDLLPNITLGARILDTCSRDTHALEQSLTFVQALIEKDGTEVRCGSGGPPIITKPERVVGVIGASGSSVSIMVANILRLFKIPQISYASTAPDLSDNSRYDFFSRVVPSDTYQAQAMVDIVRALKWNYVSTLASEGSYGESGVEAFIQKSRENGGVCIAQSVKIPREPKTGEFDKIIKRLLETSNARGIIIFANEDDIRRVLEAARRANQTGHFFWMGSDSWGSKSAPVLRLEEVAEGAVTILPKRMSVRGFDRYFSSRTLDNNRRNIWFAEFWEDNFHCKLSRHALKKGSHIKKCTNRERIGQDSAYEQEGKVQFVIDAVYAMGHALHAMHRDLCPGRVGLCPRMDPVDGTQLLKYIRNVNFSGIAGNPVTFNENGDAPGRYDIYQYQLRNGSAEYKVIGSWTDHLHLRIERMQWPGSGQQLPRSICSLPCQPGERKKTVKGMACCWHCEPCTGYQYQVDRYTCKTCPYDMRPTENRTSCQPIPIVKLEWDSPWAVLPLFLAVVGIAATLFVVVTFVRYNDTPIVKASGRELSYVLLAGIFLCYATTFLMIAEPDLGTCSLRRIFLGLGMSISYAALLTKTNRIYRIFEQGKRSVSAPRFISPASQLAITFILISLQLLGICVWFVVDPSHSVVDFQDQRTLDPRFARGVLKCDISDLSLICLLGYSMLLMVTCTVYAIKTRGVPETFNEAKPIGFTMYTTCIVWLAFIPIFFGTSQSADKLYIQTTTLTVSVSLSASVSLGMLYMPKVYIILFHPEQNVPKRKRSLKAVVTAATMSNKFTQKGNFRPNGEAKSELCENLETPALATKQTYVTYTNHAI
Procedure, shortened: (§4)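 HEK cells co-expressing rat mGlu4 and GIRK1/2 were loaded for 1 h at room temperature with FluoZin-2 AM (330 nM final) in HBSS/20 mM HEPES pH 7.4. Compound was incubated 140 s, then thallium buffer with or without agonist was added. Reading continued for 2.5 min at room temperature. Potency was fitted by four-parameter logistic.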

[16] = target: T1, Adenosine receptor A3 (Homo sapiens) (UniProt P0DMS8); experiment: Displacement of [125I]AB-MECA from recombinant human A3 receptor at 10 uM after 120 mins by scintillation counting method relative to control
T1 sequence (whole entry): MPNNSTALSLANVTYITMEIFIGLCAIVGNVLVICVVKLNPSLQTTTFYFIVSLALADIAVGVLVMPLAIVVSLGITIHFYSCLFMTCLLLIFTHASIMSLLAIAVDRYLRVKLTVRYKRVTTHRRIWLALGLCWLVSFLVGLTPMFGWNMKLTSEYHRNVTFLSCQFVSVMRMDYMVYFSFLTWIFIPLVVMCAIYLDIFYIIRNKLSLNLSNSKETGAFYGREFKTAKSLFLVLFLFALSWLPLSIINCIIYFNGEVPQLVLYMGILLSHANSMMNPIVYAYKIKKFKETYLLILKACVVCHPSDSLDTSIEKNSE

[17] = target: Metabotropic glutamate receptor 7 (Rattus norvegicus) (UniProt P35400); experiment: Allosteric modulation of rat mGlu7 receptor expressed in HEK cells co-expressing GIRK1/2 assessed as change in glutamate-induced thallium flux preincubated for 2.5 mins followed by glutamate addition by FluoZin-2-AM dye based fluorescence assay; assay type: cell-based
Chain of Metabotropic glutamate receptor 7 (Rattus norvegicus) (P35400 whole entry): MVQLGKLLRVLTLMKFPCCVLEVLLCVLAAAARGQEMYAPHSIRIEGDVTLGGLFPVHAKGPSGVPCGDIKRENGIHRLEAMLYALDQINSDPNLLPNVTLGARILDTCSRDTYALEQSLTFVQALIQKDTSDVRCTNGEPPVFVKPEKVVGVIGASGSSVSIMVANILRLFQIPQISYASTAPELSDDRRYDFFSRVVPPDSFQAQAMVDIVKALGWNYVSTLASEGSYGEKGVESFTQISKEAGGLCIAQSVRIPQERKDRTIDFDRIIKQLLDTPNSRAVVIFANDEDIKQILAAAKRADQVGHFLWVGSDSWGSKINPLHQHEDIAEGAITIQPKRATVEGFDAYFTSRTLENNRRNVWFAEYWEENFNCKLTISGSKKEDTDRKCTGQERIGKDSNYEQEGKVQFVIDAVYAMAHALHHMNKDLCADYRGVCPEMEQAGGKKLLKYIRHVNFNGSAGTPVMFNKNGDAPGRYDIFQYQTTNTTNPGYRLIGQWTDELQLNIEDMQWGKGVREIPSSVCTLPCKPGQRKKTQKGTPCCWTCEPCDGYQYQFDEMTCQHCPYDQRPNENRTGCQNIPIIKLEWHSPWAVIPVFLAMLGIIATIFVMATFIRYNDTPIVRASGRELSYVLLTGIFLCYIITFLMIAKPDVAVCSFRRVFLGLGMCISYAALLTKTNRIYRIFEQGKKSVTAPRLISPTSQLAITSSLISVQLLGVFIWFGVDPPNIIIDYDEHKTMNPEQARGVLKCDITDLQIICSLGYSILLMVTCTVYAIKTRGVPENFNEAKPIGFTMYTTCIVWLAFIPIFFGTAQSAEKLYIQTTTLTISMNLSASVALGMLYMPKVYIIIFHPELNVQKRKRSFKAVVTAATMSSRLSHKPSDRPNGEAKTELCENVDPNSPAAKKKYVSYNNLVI

[18] = target: Metabotropic glutamate receptor 4 (Rattus norvegicus, UniProt P31423); experiment: Positive allosteric modulation of rat mGlu4 receptor expressed in HEK cells co-expressing GIRK1/2 assessed as increase in glutamate-induced thallium flux preincubated for 140 secs followed by glutamate addition and measured after 2.5 mins by FluoZin-2-AM dye based fluorescence assay; assay type: cell-based; procedure, shortened: as §4
Chain of Metabotropic glutamate receptor 4 (Rattus norvegicus, UniProt P31423) (P31423 whole entry): as the sequence (P31423 whole entry) above

SMILES: O=C(NC1CC(F)(F)C1)c1nsc2cc(Nc3n[nH]c4cccnc34)ccc12
- MRT [1]: 8.5 h
- Activity [2]: inactive
- Activity [3]: inactive
- Activity [4]: Active
- efflux ratio [5]: 1.9
- Drug uptake [6]: 107 ng/g
- %max [7]: 50.5%
- clearance [8]: 3.1 mL/min/kg
- Vd [9]: 1.6 L/kg
- CLint scaled at 1 µM [10]: 34.2 mL/min/kg
- Activity [11]: inactive
- IC50 [12]: > 30000 nM
- Activity [13]: inactive
- Cp [14]: 284 ng/mL
- %max [15]: 76.8%
- inhibition [16]: 76%
- Activity [17]: inactive
- EC50 [18]: 82.7 nM
